Most compounds without a hit are left out; they make up all but 0.72% or so of the library.
bIAP act = increases bovine intestinal alkaline phosphatase activity | purified bovine IAP, CDP-star luminescence, 30 min; active compounds read high; fold of DMSO-control signal, blank-subtracted | activation factor at 20 µM | hit rate 0.17% among 200,000;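 active means activation factor of 2 or more at 20 µM, a signal rise over negative controls twice the positive control's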
mIAP block = blocks mouse intestinal alkaline phosphatase. inhibition, % at 10 µM. hit rate 0.2% among 330,000. purified mouse IAP, CDP-Star luminescence, 30 min. AID 2806;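 active means inhibition of at least 40% at 10 µM in the primary screen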;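 further: plate controls were DMSO with enzyme for no effect and no enzyme wells for full effect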
bIAP inhibitor = intestinal alkaline phosphatase (bovine) inhibition. purified bovine IAP, CDP-star luminescence, 30 min. inhibition, % at 20 µM. 190,000 tested, under 10 active. AID 1019;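 active means over 50% inhibition of intestinal alkaline phosphatase at 20 µM in the single-dose screen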
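System: Purified bovine intestinal alkaline phosphatase (IAP) enzyme | Input: IAP diluted 1/65,000,000 in the well | Also added: CDP-star chemiluminescent phosphatase substrate, 30 µM final | Dosing: 20 µM single dose | Times: Enzyme reaction for 30 min at room temperature | Detection: Luminescence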
hIAP inh = blocks human intestinal alkaline phosphatase. P09923. purified IAP, CDP-Star luminescence, 30 min. inhibition, % at 10 µM. hit rate 0.12% among 330,000;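 active means inhibition reaching a set limit with compound at 10 µM in the primary screen, cut at about 35% in these data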;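 further: plate controls were DMSO wells with enzyme for no effect and no-enzyme buffer wells for full effect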
Target sequence (P09923 whole entry, looked up): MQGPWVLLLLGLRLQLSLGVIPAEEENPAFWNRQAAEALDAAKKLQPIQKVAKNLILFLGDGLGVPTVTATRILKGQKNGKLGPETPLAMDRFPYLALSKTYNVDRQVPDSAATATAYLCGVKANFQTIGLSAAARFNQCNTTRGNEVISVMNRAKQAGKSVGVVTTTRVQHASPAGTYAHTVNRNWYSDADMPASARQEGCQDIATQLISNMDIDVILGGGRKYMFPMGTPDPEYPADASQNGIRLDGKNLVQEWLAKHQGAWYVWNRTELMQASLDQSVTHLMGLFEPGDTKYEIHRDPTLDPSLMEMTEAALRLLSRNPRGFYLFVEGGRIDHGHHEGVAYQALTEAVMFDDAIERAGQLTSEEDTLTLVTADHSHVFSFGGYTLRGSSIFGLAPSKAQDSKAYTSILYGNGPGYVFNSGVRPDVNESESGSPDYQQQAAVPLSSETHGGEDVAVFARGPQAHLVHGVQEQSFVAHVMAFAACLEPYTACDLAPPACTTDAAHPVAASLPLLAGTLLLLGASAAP
hIAP act = human IAP activation | P09923 | activation factor at 10 µM | hit rate 0.16% among 330,000 | AID 2524 | purified human IAP, CDP-Star luminescence, 30 min; active compounds read high; 1 = vehicle-only enzyme, 0 = enzyme-free background;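 active means activation factor of the enzyme at least 2-fold when tested at 20 µM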
mIAP act = mouse IAP activation; muIAP, CDP-Star luminescence, 30 min; active compounds read high; 1 = vehicle-only enzyme signal, 0 = enzyme-free wells; activation factor at 10 µM; hit rate 0.24% among 330,000; AID 2805;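 active means activation factor of at least 2 at 20 µM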
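System: Mouse IAP enzyme | Also added: CDP-Star substrate | Dosing: Compounds dispensed in DMSO | Schedule: 30 min enzyme-substrate-compound incubation at room temperature | Technique: Chemiluminescence readout | Control set: DMSO-only wells and no-enzyme negative control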
Starred values were filed as active, the others as inactive; i = inactive; · = no result given.

SMILES	bIAP act	mIAP block	bIAP inhibitor	hIAP inh	hIAP act	mIAP act
CC1(C)Oc2ccc3ccc(=O)oc3c2/C(=C/N)C1=O	1	7.1	3.0	-23.4	1.23	0.929
CCOc1ccccc1NC(=O)CCNS(=O)(=O)c1ccc2[nH]c(=O)oc2c1	·	36.9	·	5.5	0.945	0.631
COc1ccc(S(=O)(=O)n2c(C)nc3ccccc32)cc1C	·	6.4	·	7.2	0.928	0.936
CCOc1ccccc1NC(=O)CCc1nnc2ccc(N3CCC(C)CC3)nn12	·	-11.0	·	-10.8	1.11	1.11
CC(Sc1nc(-c2ccccc2)nc2c1COC(C)(C)C2)C(=O)N1CCOCC1 (centres undefined)	1	4.0	-4.5	-11.8	1.12	0.96
CCCSc1nnc(NC(=O)CSc2sc3c(O)cc(=O)[nH]c3c2C#N)s1	·	33.1	·	3.6	0.964	0.669
O=C(NCc1ccco1)c1ccc(COc2cccc3ccccc23)cc1	0.7	12.5	32.0	-7.4	1.07	0.875
COc1cccc(NCc2cc3c(C(C)(C)C)nn(-c4ccccc4)c3[nH]c2=O)c1	3.8*	-8.5	-280.5	-3.1	1.03	1.08
COc1ccc(N(CC(=O)Nc2ccc(Cc3ccncc3)cc2)S(=O)(=O)c2ccccc2)cc1	·	-135.4	·	-22.2	1.22	2.35*
O=C(/C=C/c1ccc(O)c(O)c1)c1ccccc1O	·	32.0	·	70.3*	0.297	0.68
O=C(CC1Nc2cccc3cccc(c23)NC1=O)Nc1ccccc1 (centres undefined)	1.1	36.6	-7.5	-9.3	1.09	0.634
Cc1ccc(NC(=O)c2cc(-c3ccccc3O)n[nH]2)cc1Cl	·	-12.6	·	-56.1	1.56	1.13
COc1ccc(C[C@H]2CN3C(=NC[C@H]3Cc3ccccc3)N2CCNC(=O)CCC2CCCCC2)cc1	2.4*	-4.9	-139.8	-1.0	1.01	1.05
COc1ccc(Cl)cc1-c1n[nH]c(=S)n1Cc1ccccc1	·	41.7*	·	-5.9	1.06	0.583
CC(C)CCNC(=S)Nc1ccc(Br)cc1	1	-123.5	-3.5	-17.0	1.17	2.23*
N#CCc1ccc(NC(=O)Nc2cccc(Cl)c2)cc1	0.9	-176.1	7.4	-39.0	1.39	2.76*
Cc1cc(C)cc(NC(=S)NC2CC3CCCC(C2)N3C2CC2)c1 (centres undefined)	1.4	-130.7	-44.0	-24.7	1.25	2.31*
Cc1cc(NC(=O)Nc2ccccc2F)ccc1Br	0.9	-205.3	6.0	-5.0	1.05	3.05*
NC1=NC2(CCCCC2)n2c(nc3ccccc32)N1	2.2*	-3.9	-116.8	1.2	0.988	1.04
CC1(C)Oc2ccc3ccc(=O)oc3c2/C(=C/Nc2ccccc2)C1=O	0.8	40.6*	16.0	3.8	0.962	0.594
C/C(N)=C(/C#N)C(=O)CSc1nnc(COc2ccccc2Cl)o1	2.1*	11.4	-108.1	8.9	0.911	0.886
COc1ccc(-c2ccc(/C=C3/C(=N)N4C(C)=CSC4=NC3=O)o2)c([N+](=O)[O-])c1	0.9	15.9	11.9	24.1	0.759	0.841
COC(=O)c1cccc(NC(=O)Nc2ccc(Cl)cc2)c1	·	-123.3	·	0.1	0.999	2.23*
Cc1ccc(C)c(N=Cc2cc3c(cc2[N+](=O)[O-])OCO3)c1	0.9	33.4	7.5	4.1	0.959	0.666
Cc1nc2cc(NC(=O)Nc3ccc(Br)cc3)ccc2o1	1.1	-104.5	-13.1	-11.8	1.12	2.04*
SMILES	bIAP act	mIAP block	bIAP inhibitor	hIAP inh	hIAP act	mIAP act
O=C(CN1C(=O)c2ccccc2S1(=O)=O)c1ccc(F)c(F)c1	·	2.3	·	2.4	0.976	0.977
CCCNC(=O)C1=C(C)C(=O)OC12CCC(C)CC2 (centres undefined)	0.9	7.7	8.8	3.8	0.962	0.923
O=C(Nc1cccc(F)c1)N1CCC(n2c(=O)[nH]c3ccccc32)CC1	·	-0.5	·	4.1	0.959	1
Cn1c(=O)c2c(nc(N/N=C/c3ccco3)n2C)n(C)c1=O	2.1*	5.5	-108.5	-35.3	1.35	0.945
CC(=O)Nc1ccc(SCC(=O)NNC(=O)CN(C)S(=O)(=O)c2ccc(C)cc2)cc1	·	-0.2	·	-7.5	1.07	1
COc1ccc(-c2nc3ccccc3n2Cc2ccccc2)cc1	3*	2.6	-196.4	-16.7	1.17	0.974
O=C(NCc1ccc2c(c1)OCO2)c1cc(-c2ccccc2)c(N2CCOCC2)s1	·	-81.2	·	-17.8	1.18	1.81
CCCn1c(SCCc2ccccc2)nc2c1c(=O)[nH]c(=O)n2C	0.9	1.6	7.9	17.1	0.829	0.984
FC(F)Oc1ccc(NC(=S)NCc2ccccc2)cc1Cl	0.8	-124.5	19.1	-19.3	1.19	2.25*
Cc1ccccc1-n1nc2c(c1NC(=O)c1ccc(S(=O)(=O)N(C)C)cc1)CSC2	1	45.5*	1.1	0.8	0.992	0.545
Cc1ccc(-c2csc3nc[nH]c(=S)c23)cc1C	1.1	6.8	-7.2	-22.8	1.23	0.932
O=c1cc(-c2ccc(O)cc2)oc2c(C3OCC(O)C(O)C3O)c(O)c(C3OC(CO)C(O)C(O)C3O)c(O)c12 (centres undefined)	·	42.8*	·	-1.3	1.01	0.572
Cc1ccccc1C(=O)NC1CCN(Cc2nnnn2CCc2ccccc2)CC1	1	7.8	4.4	9.7	0.903	0.922
Cc1ccc2c(cnn2C(=O)CCCC(=O)NCc2ccc(F)cc2)c1	·	-2.3	·	1.9	0.981	1.02
CC(=O)N1C(c2ccccc2O)C[C@]2(C)CC(=O)NC12 (some centres undefined)	1.2	7.0	-22.4	-2.8	1.03	0.93
CC(C)C1Cc2c(C#N)c(N)sc(=S)c2CO1 (centres undefined)	0.6	40.1*	37.3	-9.8	1.1	0.599
COc1ccc(-c2cc(NCc3ccccn3)n3ncnc3n2)cc1	7.4*	-81.3	i	1.9	0.981	1.81
CCOC(=O)c1sc(N=NC2=C(O)CCCC2=O)c(C(=O)OCC)c1C	1.1	40.0*	-11.6	24.2	0.758	0.6
Cc1ccc(C(=O)N/C(=C/c2ccc(Cl)cc2)C(=O)Nc2cccc(C(=O)O)c2)cc1	2.2*	-7.5	-118.9	21.1	0.789	1.07
NS(=O)(=O)c1ccc(N2N=C(c3ccccc3)CC2c2ccccc2)cc1 (centres undefined)	0.9	-105.4	12.3	-37.4	1.37	2.05*

Compound activity from PubChem.
